Hits are enriched below; roughly 5.4% of the tested compounds scored in any of these assays.
PostGolgi yeast – growth inhibition of a yeast mutant, post-Golgi transport screen. 98,000 tested, 0.9% active. inhibition, % at 10 µM. post-Golgi transport phenotypic cell assay. AID 739;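 also: yeast cells grown in 1536-well plates; yeast grown about 18 h at 30C before absorbance read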
Ecoli WT expand – growth inhibitors of E. coli BW25113 wild type. OD600 absorbance. growth inhibition, % at 100 µM. 98,000 tested, 0.15% active. AID 710;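 active = growth inhibition above about 50% at one test dose, limit read from the data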;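 also: growth measured after 20 h incubation at 37 °C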
HePTP inh – human HePTP phosphatase inhibition | P35236 | recombinant HePTP phosphatase activity, OD absorbance | inhibition, % at 20 µM | 110,000 tested, 0.64% active | AID 521; in the data active = inhibition above about 50%
PLAP activator – activators of human placental alkaline phosphatase | purified PLAP enzyme, luminescent substrate read-out; stronger effect = higher value | P05187 | activation fold at 20 µM | 96,000 tested, 1.2% active; in the data active = activation fold above about 2
Target sequence (P05187 whole entry, looked up): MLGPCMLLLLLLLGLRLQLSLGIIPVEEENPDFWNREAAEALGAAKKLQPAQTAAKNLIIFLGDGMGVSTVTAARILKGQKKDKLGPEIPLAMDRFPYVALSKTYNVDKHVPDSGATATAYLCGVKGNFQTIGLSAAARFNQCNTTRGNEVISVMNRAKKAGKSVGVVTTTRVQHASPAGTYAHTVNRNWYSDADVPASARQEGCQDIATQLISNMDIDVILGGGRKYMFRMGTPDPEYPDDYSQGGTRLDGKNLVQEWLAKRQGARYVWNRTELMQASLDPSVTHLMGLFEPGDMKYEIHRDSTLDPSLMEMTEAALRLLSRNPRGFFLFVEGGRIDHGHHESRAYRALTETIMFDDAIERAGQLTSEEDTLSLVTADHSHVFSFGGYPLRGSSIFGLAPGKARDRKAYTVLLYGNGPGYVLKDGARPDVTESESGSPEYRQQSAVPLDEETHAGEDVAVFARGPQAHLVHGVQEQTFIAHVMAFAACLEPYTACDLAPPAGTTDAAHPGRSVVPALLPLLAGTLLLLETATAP
PostGolgi ctrl – growth of the yeast control strain, post-Golgi counter-screen; 98,000 tested, 5% active; efflux-deficient yeast background strain, growth absorbance A615, 16 h; inhibition, % at 10 µM
tolC growth inh – E. coli tolC mutant growth inhibition; E. coli BW25113 tolC mutant growth, OD615; growth inhibition, % at 10 µM (by protocol); 65,000 tested, 2.2% active;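 active = growth inhibition at or above a cutoff equal to the mean over every tested compound plus 3 SD, cut at about 60% in these data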;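 also: growth measured after 20 h incubation at 37 °C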
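Test system: E. coli BW25113 ΔtolC::kan bacteria; incubation: 37 °C, 20 h exposure; medium: LB broth supplemented with 50 µg/mL kanamycin; read-out basis: percent growth inhibition; signal: A615 absorbance measurement; compound: 10 µM final, single dose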
A number is an active result. Rule as the data show it, unless noted: active = inhibition above about 30%; inactive = the rest.

Screening O=C1c2ccc(-c3nc4ccccc4c(=O)o3)cc2C(=O)N1C1CCCCC1 returned HePTP inh inactive.
`CCN(C(=O)CCc1nc(-c2ccc(OC)cc2)no1)c1cc(OC)ccc1OC` gave PostGolgi yeast inactive, Ecoli WT expand inactive, HePTP inh inactive, PLAP activator 2, PostGolgi ctrl inactive and tolC growth inh inactive.
For Cn1cccc1/C=N/n1c(-c2ccc(C(C)(C)C)cc2)n[nH]c1=S the results were PostGolgi yeast inactive, Ecoli WT expand inactive, PLAP activator inactive and PostGolgi ctrl 37.
`Nc1c(-c2cccc(Cl)c2)cnn1-c1cccc(C(F)(F)F)c1` gave PostGolgi yeast inactive, Ecoli WT expand inactive, PLAP activator inactive and PostGolgi ctrl inactive.
`O=C(c1ccccc1)c1cn[nH]c1-c1ccccc1O` gave PostGolgi yeast inactive, Ecoli WT expand inactive, PLAP activator 2.2 and PostGolgi ctrl inactive.
Cn1c(Cc2cccs2)nnc1SC/C=C/c1ccccc1 was read as PostGolgi yeast inactive, Ecoli WT expand inactive, HePTP inh inactive, PostGolgi ctrl 52 and tolC growth inh inactive.
O=C1C(Cl)=C(N2CCCCC2)C(=O)C(Cl)=C1/C=C/N1CCCCC1 was read as HePTP inh 102.1.
Screening O=C(COc1ccc2ccccc2c1)Nc1ccccc1F returned HePTP inh inactive.
`Cc1nn(-c2ccccc2)c2c1C(c1ccncc1)C(C#N)=C(N)O2` (stereo not given) gave PostGolgi yeast inactive, Ecoli WT expand inactive, HePTP inh inactive, PLAP activator inactive, PostGolgi ctrl 32 and tolC growth inh inactive.
O=C(NCc1ccc2c(c1)OCO2)c1cc(-n2cnnc2)ccc1Cl was read as PostGolgi yeast inactive, Ecoli WT expand inactive, HePTP inh inactive, PLAP activator inactive, PostGolgi ctrl 45.9 and tolC growth inh inactive.
For CCOc1ccccc1NC(=O)CSc1nnc(C)s1 the results were HePTP inh inactive.
Screening CC(C)c1ccc(-c2cc(C(=O)O)c3ccccc3n2)cc1 returned HePTP inh inactive.
COc1ccc(/C=C/C(=O)Nc2nc3ccccc3s2)cc1S(=O)(=O)N1CCCCC1 was read as HePTP inh inactive.
Screening CC1CCN(C(=O)C2CCN(S(=O)(=O)c3cccc4nonc34)CC2)CC1 returned PostGolgi yeast inactive, Ecoli WT expand inactive, PLAP activator inactive and PostGolgi ctrl 31.
For Cc1cc(=O)oc2cc(OCC(=O)c3ccccc3)cc(OCC(=O)c3ccccc3)c12 the results were HePTP inh inactive.
COc1ccccc1-c1cc(C(=O)N/N=C/c2ccc(C)s2)c2ccccc2n1 was read as PostGolgi yeast inactive, Ecoli WT expand inactive, PLAP activator inactive and PostGolgi ctrl 91.9.
O=C(O)c1cc(O)c2ccccc2c1O was read as HePTP inh inactive.
`O=C(Nc1ccncc1)c1ccccc1F` gave PostGolgi yeast inactive, Ecoli WT expand inactive, HePTP inh inactive, PLAP activator inactive, PostGolgi ctrl 42.4 and tolC growth inh inactive.
Screening Cc1cccc(C)c1N1C(=O)C2ON(c3ccccc3)C(c3ccncc3)C2C1=O (stereo not given) returned PostGolgi yeast 102, Ecoli WT expand inactive, HePTP inh inactive, PLAP activator inactive, PostGolgi ctrl 91 and tolC growth inh inactive.
For O=C(Nc1nc2ccccc2n1CCOc1ccccc1)c1ccc(Cl)cc1 the results were HePTP inh inactive.
`Clc1ccc2[nH]c3c(NCC4CCCO4)ncnc3c2c1` (stereo not given) gave PostGolgi yeast 37, Ecoli WT expand inactive, HePTP inh inactive, PLAP activator inactive, PostGolgi ctrl inactive and tolC growth inh inactive.
Screening COC(=O)C1=C(C)NC(=O)/C1=C\c1ccc(F)cc1 returned HePTP inh inactive.
`Cc1c(C(=O)Nc2ccc(S(=O)(=O)Nc3nccs3)cc2)cccc1[N+](=O)[O-]` gave HePTP inh inactive.
`CCOC(=O)NC(Nc1ccc(S(N)(=O)=O)cc1)(C(=O)OCC)C(F)(F)F` (stereo not given) gave PostGolgi yeast 32, Ecoli WT expand inactive, HePTP inh inactive, PLAP activator inactive, PostGolgi ctrl inactive and tolC growth inh inactive.
Screening Cc1ccc(-c2cc(C(=O)N/N=C\c3cnn(C)c3C)c3ccccc3n2)cc1C returned PostGolgi yeast inactive, Ecoli WT expand inactive, PLAP activator 2 and PostGolgi ctrl inactive.
For CNC(=O)c1c(NC(=O)c2cccs2)sc2c1CCCC2 the results were HePTP inh inactive.
`CCc1nc(SCC(=O)NNC(=O)C2CCCCC2)c2ccccc2n1` gave PostGolgi yeast inactive, Ecoli WT expand inactive, PLAP activator inactive and PostGolgi ctrl inactive.
`Clc1ccc2[nH]c3c(NCCN4CCOCC4)ncnc3c2c1` gave PostGolgi yeast inactive, Ecoli WT expand inactive, HePTP inh inactive, PLAP activator inactive, PostGolgi ctrl 30 and tolC growth inh inactive.
Cc1cc(C)n(-c2cc(N3CCOCC3)nc(-c3ccccc3)n2)n1 was read as PostGolgi yeast inactive, Ecoli WT expand inactive, HePTP inh inactive, PLAP activator inactive, PostGolgi ctrl 42 and tolC growth inh inactive.
CN1C/C(=C\c2cccnc2)C(=O)/C(=C/c2cccnc2)C1 was read as HePTP inh inactive.
For O=C(COc1ccc(Cl)cc1Cl)N1CCCN(C(=O)COc2ccc(Cl)cc2Cl)CC1 the results were PostGolgi yeast inactive, Ecoli WT expand inactive, PLAP activator inactive and PostGolgi ctrl 75.
Screening C=CCn1c(N)c(C(=O)NCC2CCCO2)c2nc3ccccc3nc21 (stereo not given) returned PostGolgi yeast 33.0, Ecoli WT expand inactive, HePTP inh inactive, PLAP activator inactive, PostGolgi ctrl inactive and tolC growth inh inactive.
`CC(=O)c1cccc(N(CC(=O)NCC2CCCO2)C(=O)CCC(=O)Nc2cc(C)on2)c1` (stereo not given) gave PostGolgi yeast inactive, Ecoli WT expand inactive, HePTP inh inactive, PLAP activator inactive, PostGolgi ctrl 41.0 and tolC growth inh inactive.
For CC(=O)N1CCN(CC(C)(C)NS(=O)(=O)c2ccc(Cl)cc2)CC1 the results were HePTP inh inactive.
CC1=C(C(=O)OCc2ccccc2)C(c2ccccn2)C2=C(CCCC2=O)N1 (stereo not given) was read as HePTP inh inactive.
`CNc1ccc([N+](=O)[O-])cc1N/C=C1\CCc2ccccc2C1=O` gave HePTP inh 103.6.
